Laboratory results reported in PMC12120886 (Plant Biotechnology Journal, 2025).

Key:
LsLTC2 = molecular target: T1, LsLTC2 (Lactuca sativa, UniProt Q8S3A5); assay: GC-MS of germacrene A from yeast expressing the synthase with ERG20; type: cell-based; conditions: S. cerevisiae JCR27, endogenous FPP
T1 sequence (Q8S3A5 1-557): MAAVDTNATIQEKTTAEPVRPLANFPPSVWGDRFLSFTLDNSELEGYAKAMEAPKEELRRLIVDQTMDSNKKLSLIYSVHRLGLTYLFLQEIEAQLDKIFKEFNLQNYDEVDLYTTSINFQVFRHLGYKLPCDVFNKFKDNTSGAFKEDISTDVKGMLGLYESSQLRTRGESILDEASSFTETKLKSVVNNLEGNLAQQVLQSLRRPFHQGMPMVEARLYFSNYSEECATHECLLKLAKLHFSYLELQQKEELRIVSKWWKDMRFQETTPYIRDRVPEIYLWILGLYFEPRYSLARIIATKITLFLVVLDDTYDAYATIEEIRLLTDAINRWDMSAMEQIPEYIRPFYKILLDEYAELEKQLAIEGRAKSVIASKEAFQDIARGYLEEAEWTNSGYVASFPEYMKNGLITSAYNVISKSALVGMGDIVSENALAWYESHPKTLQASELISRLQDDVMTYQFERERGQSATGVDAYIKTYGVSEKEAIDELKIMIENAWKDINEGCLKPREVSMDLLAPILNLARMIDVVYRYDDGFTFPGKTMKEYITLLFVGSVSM

STpGMAS = molecular target: T2, STpGMAS (Tanacetum parthenium, UniProt F8UL80); assay: as above; type: cell-based; conditions: S. cerevisiae JCR27, endogenous FPP
T2 sequence (F8UL80 1-559): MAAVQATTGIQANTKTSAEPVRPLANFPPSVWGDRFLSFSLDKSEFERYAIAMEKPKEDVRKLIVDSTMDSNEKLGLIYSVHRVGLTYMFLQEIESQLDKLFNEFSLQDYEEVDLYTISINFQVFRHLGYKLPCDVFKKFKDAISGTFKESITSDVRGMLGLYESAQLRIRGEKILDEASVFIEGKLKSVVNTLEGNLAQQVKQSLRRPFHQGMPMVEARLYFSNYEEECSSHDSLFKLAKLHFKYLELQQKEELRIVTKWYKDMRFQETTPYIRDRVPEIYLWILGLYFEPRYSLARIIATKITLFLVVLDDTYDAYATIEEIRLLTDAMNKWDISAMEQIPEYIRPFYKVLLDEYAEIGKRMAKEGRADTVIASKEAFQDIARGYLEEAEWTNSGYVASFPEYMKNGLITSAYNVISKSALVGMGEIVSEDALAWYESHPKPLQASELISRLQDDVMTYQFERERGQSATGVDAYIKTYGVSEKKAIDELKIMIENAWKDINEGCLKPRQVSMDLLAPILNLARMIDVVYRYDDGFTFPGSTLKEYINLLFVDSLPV

LcTPS3 = assay: malachite green phosphate-release assay, Michaelis-Menten fit; type: biochemical, Liriodendron chinense; conditions: 5 mM MgCl2, 50 mM MOPS pH 7.0 (optimum printed as pH 7.5), 35 °C, FPP 0-25 μM
Outline: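 Recombinant His-tagged enzyme was expressed from pET-28a(+) in E. coli BL21(DE3) pLysS, induced with 1 mM IPTG at 16 °C for 16 h, and bead-purified. FPP (0–25 μM) was reacted with 5 mM MgCl2 in 50 mM MOPS pH 7.0 at 35 °C for 15 min. Phosphatase-released phosphate was read by malachite green at 620 nm. Km came from a Michaelis–Menten fit of initial velocity versus [FPP].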

`CC(C)=CCC/C(C)=C/CC/C(C)=C/COP(=O)(O)OP(=O)(O)O` [FPP] was tested. Which “GC-MS of germacrene A from yeast expressing the synthase with ERG20” value (LsLTC2) did it give?
The value was “co‐expressed LcTPS3, NPGAS, LsLTC2 and STpGMAS with a yeast–derived farnesyl diphosphate synthase (EGR20)”.

What about the “GC-MS of germacrene A from yeast expressing the synthase with ERG20” value (STpGMAS) of the same compound?
The value was “co‐expressed LcTPS3, NPGAS, LsLTC2 and STpGMAS with a yeast–derived farnesyl diphosphate synthase (EGR20)”.

What about the Km (LcTPS3) of the same compound?
Its Km is 17.7 ± 0.47 µM.
